Assay outcomes deposited in PubChem by several laboratories.
Neddyl block = inhibitors of cullin neddylation, primary screen, biochemical, TR-FRET, uHTS, NAE and Ubc12. NEDD8-conjugating enzyme Ubc12 (Homo sapiens) + NEDD8-activating enzyme E1 regulatory …. 360,000 tested, 0.58% active. AID 651699, 2012. calls only at 25 µM; in the data active means inhibition above about 36%
Target sequence (P61081 whole entry, looked up): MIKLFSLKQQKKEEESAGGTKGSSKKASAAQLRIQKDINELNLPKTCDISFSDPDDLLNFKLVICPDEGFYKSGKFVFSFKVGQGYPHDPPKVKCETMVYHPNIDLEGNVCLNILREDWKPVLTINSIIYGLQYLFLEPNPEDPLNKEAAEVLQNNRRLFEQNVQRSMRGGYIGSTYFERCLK
Target sequence (Q13564 whole entry, looked up): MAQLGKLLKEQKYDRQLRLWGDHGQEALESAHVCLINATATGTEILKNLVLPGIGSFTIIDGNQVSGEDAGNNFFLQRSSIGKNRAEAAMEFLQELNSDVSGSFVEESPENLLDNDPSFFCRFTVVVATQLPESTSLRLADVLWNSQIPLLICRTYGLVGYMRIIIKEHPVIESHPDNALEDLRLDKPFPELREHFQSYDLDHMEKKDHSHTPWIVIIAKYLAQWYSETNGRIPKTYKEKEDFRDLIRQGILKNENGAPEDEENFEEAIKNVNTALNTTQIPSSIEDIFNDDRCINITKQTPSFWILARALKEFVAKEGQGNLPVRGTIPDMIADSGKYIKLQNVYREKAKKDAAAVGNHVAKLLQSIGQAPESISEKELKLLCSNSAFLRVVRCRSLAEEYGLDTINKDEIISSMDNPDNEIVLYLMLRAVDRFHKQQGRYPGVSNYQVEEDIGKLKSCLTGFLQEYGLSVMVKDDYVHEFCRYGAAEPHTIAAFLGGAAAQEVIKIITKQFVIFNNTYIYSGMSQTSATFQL
DDE Tn7 FP inh = inhibitors of Tn7 peptide binding to fibrin DD(E), primary screen, biochemical, fluorescence polarization, human fibrin, Tn7 probe. Fibrinogen beta chain (Homo sapiens), P02675. FP displacement of FITC-Tn7 peptide from fibrin DD(E); 0% = median of compound wells per plate. inhibition, % at 8.3 µM. 370,000 tested, 0.13% active;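 active means inhibition above the mean of compounds falling within the control limits plus 3 SD of them, cut at about 14% in these data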;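 further: 0% = plate median of compound wells and 100% = 10 µM Aha-Tn7 peptide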
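system = human fibrin DD(E) protein | quantity = DD(E) 2 µM final | medium = Tris/NaCl/CaCl2 buffer, pH 7.8 | also added = labelled Tn7 tracer, 0.1 µM | compound dosing = single point at 8.3 µM | timing = compound with protein 10 min, then 3 h after probe, room temperature | signal = FP measurement | benchmarks = Aha-Tn7 high control | repeats = one replicate per compound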
Tn6 DDE FP = inhibitors of Tn6 peptide binding to fibrin DD(E), primary screen, biochemical, fluorescence polarization, human fibrin, Tn6 probe; Fibrinogen beta chain (Homo sapiens), P02675; Fibrin DD(E) TRITC-Tn6 fluorescence polarization displacement; inhibition, % at 8.3 µM; 370,000 tested, 0.21% active;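 active means inhibition above a per-campaign cutoff: mean of compounds within control limits plus 3 SD, cut at about 15% in these data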;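 further: 0% = median of all compound wells on the plate and 100% = blocking peptide control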
MT1-MMP act inh = blockers of MT1-MMP proenzyme processing, primary screen, HT1080 RFP-PRO-GFP cells, GFP/RFP fluorescence | Matrix metalloproteinase-14 (Homo sapiens), P50281 | GFP/RFP ratio fluorescence, overnight; percent of plate control window, DMSO zero | GFP/RFP ratio change, % at 20 µM | 360,000 tested, 0.061% active;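 active means GFP/RFP ratio change of at least 30% with cell ATP level not reduced by more than half and red fluorescence within 50% of control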
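Assay system: HT1080 cells carrying an RFP-PRO-GFP reporter | Dosing: Single dose of 20 µM compound, 1% DMSO final | Incubation: Cells overnight before dosing, compound overnight, 37 °C, 5% CO2 | Evaluation: GFP/RFP fluorescence ratio | Control set: DMSO and RFP-L50D-GFP cell wells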
proKLK7 act = proKLK7 zymogen activators, primary screen, biochemical, fluorescence intensity; purified proKLK7, EDANS-DABCYL substrate fluorescence; 100% is mature enzyme control, 0% vehicle; activation, % at 7 µM; 370,000 tested, 0.9% active;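 active means activation above the mean of all tested compounds plus 3 SD, computed per campaign excluding outliers beyond control limits, cut at about 13% in these data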
SKN-1 inh = suppressors of acrylamide-induced Pgst-4::GFP reporter in worms, primary screen, SKN-1 inhibitor project, whole organism, uHTS, GFP/RFP fluorescence ratio, strain VP596; 360,000 tested, 0.49% active; inhibition, % at 21.8 µM; C. elegans VP596 Pgst-4::GFP/RFP ratio, 24 h;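 active means interference check ratio from 0.5 to 1.5 plus GFP to RFP signal ratio inhibition reaching or exceeding a fixed threshold, cut at about 30% in these data, passing the limit was not always enough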
proKLK7 act conf = proKLK7 zymogen activators, confirmation, biochemical, fluorescence intensity, triplicate; shares compounds with proKLK7 act; activation, % at 7 µM; 3,200 tested, 68% active; purified proKLK7, EDANS-DABCYL substrate fluorescence; scaled: vehicle 0, mature enzyme 100;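 active means activation, as change over the incubation, above the mean of all tested compounds plus 3 SD, cut at about 13% in these data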
EDANS-DABCYL int = EDANS-DABCYL substrate optical interference, artefact control for kallikrein-7 zymogen activator project, biochemical, fluorescence intensity, high throughput. shares compounds with proKLK7 act. no enzyme, 4 h; solvent 0%, active enzyme control 100%. activation, % at 7 µM. 3,200 tested, 80% active. AID 686952, 2013;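 active means activation above the all-compound mean plus 3 SD, ignoring values outside control-based bounds, cut at about 4.8% in these data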;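 further: value is the 4 h activation minus the activation read at time zero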
K7 EDANS ctr = optically interferes with EDANS-DABCYL fluorescence, kallikrein-7 activator counter-screen; shares compounds with proKLK7 act; EDANS-DABCYL peptide fluorescence interference, no enzyme; EC50, µM; 250 tested, 20% active; AID 720493;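 active means compounds that raise the fluorescence signal in this interference counterscreen, with EC50 at or below 10 µM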;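 further: intact quenched peptide substrate alone read at 355 nm excitation and 520 nm emission; signal is fluorescence gain from T0 to T4 after four hours at room temperature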
* marks the source's active call; other numbers are inactive results; i = inactive; · = not tested or not shown. Compounds with a hit are over-represented: about 2.2% of the library has one in this group of screens.

SMILES | Neddyl block | DDE Tn7 FP inh | Tn6 DDE FP | MT1-MMP act inh | proKLK7 act | SKN-1 inh | proKLK7 act conf | EDANS-DABCYL int | others
O=C(CSc1nnc(CNC(=O)c2ccco2)o1)Nc1ccccc1 | i | -1 | 0 | -3 | 0 | 4 | · | ·
CNC(=S)NNC(=O)c1cccn(Cc2cccc(C(F)(F)F)c2)c1=O | i | 3 | -7 | 2 | 28* | 32 | 89* | 84*
O=C(NC1CCCCC1)N(CCN1CCCC1)Cc1cc2cc3c(cc2[nH]c1=O)OCCO3 | i | · | · | -3 | · | 24 | · | ·
Cc1ccc2c(CN3CCN(Cc4ccccc4)CC3)cc(=O)oc2c1 | i | 0 | 3 | -2 | 0 | -4 | · | ·
Cc1ccc(/C=N/NC(=O)c2nnn(-c3nonc3N)c2-c2ccccc2)o1 | i | -4 | -2 | -1 | 1 | 8 | · | ·
Cc1cc(=O)oc2cc(OC(=O)CCCCCN3C(=O)c4ccccc4C3=O)ccc12 | · | 5 | 0 | -2 | 63* | -4 | 405* | 336*
CC(C)(C)NC(=O)C1CCC(CNc2c(N3CCCCC3)c(=O)c2=O)CC1 (stereo not drawn) | i | 2 | 1 | -5 | 1 | 5 | · | ·
CCN(CC)CCCNc1cc(C)c(C#N)c2nc3ccccc3n12 | · | -3 | 5 | -8 | 69* | 9 | 38* | 40*
O=C(Nc1ccccc1-c1ccccc1)NC1CCN(C(=O)N2CCOCC2)CC1 | i | -2 | -2 | 1 | 0 | -1 | · | ·
Cc1ccc2nc(NC(=O)c3ccc4ncsc4c3)sc2c1 | i | 7 | 6 | 0 | 15* | 0 | 15* | 6.8* | K7 EDANS ctr=i
COc1ccc(NC(C)=O)cc1NC(C)C(=O)Nc1ccc(F)c(F)c1F (stereo not drawn) | i | 5 | 1 | 4 | 1 | 15 | · | ·
CCOC(=O)Cn1nc(-c2ccc(C)cc2)c2ccccc2c1=O | i | 5 | -7 | 6 | 0 | -2 | · | ·
O=C1c2cnc3ncnn3c2CC2c3ccccc3CCN12 (stereo not drawn) | · | 1 | 4 | 8 | 101* | 18 | 195* | 179*
Cc1cc(C)c2c(N)c(C(=O)Nc3ncc(C)s3)sc2n1 | · | -4 | -15 | 9 | 33* | 1 | -27 | -48
O=C(Nc1ccc(Cl)cn1)c1ccc2nccnc2c1 | i | -5 | -10 | -4 | -1 | 12 | · | ·
CCn1cc(C(=O)O)c(=O)c2cc(F)c(N3CCN(C(=S)NC(=O)c4ccccc4Cl)CC3)cc21 | i | 2 | 6 | 3 | 0 | 7 | · | ·
Cc1ccc(-c2nc(C#N)c(NCCN3CCCCC3)o2)cc1 | · | -7 | 2 | 5 | 17* | -12 | 6 | 7.2*
CN(C)CCCNc1oc(-c2ccc(Cl)cc2)nc1C#N | · | -6 | 2 | 2 | 34* | -11 | 24* | 21*
O=C1c2ccccc2NC(c2cccnc2)N1c1ccccc1F (stereo not drawn) | · | 6 | -3 | 2 | 23* | 4 | 40* | 32*
